Consider 37 compounds from PubChem BioAssay AID651608 (The Scripps Research Institute Molecular Screening Center, 2012).

Some of the results follow. Active and inactive are the calls of the source.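 How the source made its calls: active means average inhibition over triplicates above the hit cutoff set in the earlier primary screen (cut at about 25% in these data); inactive means the rest.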

In this experiment the target is ADP-ribosylation factor GTPase-activating protein 1 (Rattus norvegicus) (UniProt Q62848). The experiment in a line: ARFGAP1 inhibitor hit confirmation, biochemical, fluorescence polarization, triplicate (AID 651608).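 Further: 0% = Arfgap1 plus ARF1-GTP with DMSO and 100% = wells lacking Arfgap1.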 The settings on record: ARFGAP1-stimulated ARF1 GTP hydrolysis, GDP tracer FP; at 16.5 µM; stronger effect = higher value. In outline: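 Material: rat Arfgap1 GAP domain (residues 1-136) acting on human ARF1 Δ1-17. Medium: HEPES-based assay buffer at pH 7.5. Dosing: 16.5 µM, one dose. Incubation: 20 min compound–enzyme pre-incubation, 120 min hydrolysis at 25 °C, 60 min detection. Technique: GDP tracer fluorescence polarization. Benchmarks: high control wells lacking Arfgap1. Repeats: three replicates.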
Chain of ADP-ribosylation factor GTPase-activating protein 1 (Rattus norvegicus) (Q62848 whole entry, looked up, the tested form may be a part): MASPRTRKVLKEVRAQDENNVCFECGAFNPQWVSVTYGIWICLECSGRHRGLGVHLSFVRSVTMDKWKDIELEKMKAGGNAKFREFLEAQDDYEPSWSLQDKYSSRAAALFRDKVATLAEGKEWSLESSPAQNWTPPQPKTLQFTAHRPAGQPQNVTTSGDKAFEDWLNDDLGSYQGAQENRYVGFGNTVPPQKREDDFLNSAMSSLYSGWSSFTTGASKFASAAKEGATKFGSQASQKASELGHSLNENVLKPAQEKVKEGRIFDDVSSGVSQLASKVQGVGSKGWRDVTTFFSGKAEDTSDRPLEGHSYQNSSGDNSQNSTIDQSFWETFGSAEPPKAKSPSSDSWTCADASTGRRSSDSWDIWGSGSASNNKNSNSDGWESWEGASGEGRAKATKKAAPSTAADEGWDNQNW
Regarding `Nc1ccc(S(=O)(=O)Nc2nccc(/C=C/c3ccc(Br)s3)n2)cc1`, the inhibition is -3.16% (inactive).

As for `Cc1ccc(-n2ncc3c2ncn2nc(-c4ccco4)nc32)c(C)c1`, the inhibition was 3.31% (inactive).

For the compound `Cc1ccc(NC(=O)c2ccc(Oc3ncccn3)cc2)cc1`, the inhibition was 1.89% (inactive).

As to `CC1CCc2[nH]c3ccc(C(=O)N(C)CC(=O)Nc4cccc(F)c4)cc3c2C1` (configuration not stated), the inhibition is 1.73% (inactive).

Take `c1ccc(-c2cc(-c3nnc4sc(-c5ccccn5)nn34)[nH]n2)cc1`: the inhibition is 36.3% (active).

`CCNS(=O)(=O)c1ccc(NC(=O)Nc2cccc(C(F)(F)F)c2)cc1`: the inhibition was 18.2% (inactive).

Take `COc1ccc(-c2csc(Nc3ccc(O)cc3)n2)cc1`: the inhibition was 4.53% (inactive).

As for `CC(C)CCSc1ncnc2c1oc1nc3c(cc12)COC(C)(C)C3`, the inhibition was 1.56% (inactive).

As to `COc1ccc(-n2nc3c(N4CCC(C(=O)NCc5ccccc5)CC4)nnc(C)c3c2C)cc1`, the inhibition was 44% (active).

Consider `COc1ccc(Cl)cc1NC(=O)Cn1nc(-c2ccc(C)cc2)n(C)c1=S`, for which the inhibition was 1.54% (inactive).

For `COc1ccc(CNC(=O)C(Cc2ccccc2)n2cccc2)cc1` (configuration not stated), the inhibition is 2% (inactive).

For the compound `CN(C)CCNC(=O)c1ccc(-c2cn3c(-c4ccc(Oc5ccccc5)cc4)cnc3cn2)cc1`, the inhibition is 48.8% (active).

As to `O=C(NC1CCCCC1)c1ccc(CNc2c(N3CCOCC3)c(=O)c2=O)cc1`, the inhibition is -1.66% (inactive).

Regarding `O=C(Nc1cccc(-c2nc3ccccc3[nH]2)c1)c1ccc(C(=O)Nc2cccc(-c3nc4ccccc4[nH]3)c2)cc1`, the inhibition is 60.7% (active).

For `Cc1ccc2nc(N3C(=O)C(O)=C(C(=O)c4ccco4)C3c3cccc(O)c3)sc2c1` (configuration not stated), the inhibition is 18.3% (inactive).

For the compound `O=C(O)CCn1cc(/C=C/C(=O)c2ccc(Cl)cc2)c(-c2cccc(Br)c2)n1`, the inhibition was -2.84% (inactive).

Take `COCCNc1cc(-c2ccccc2)nc2cc(-c3cccc(F)c3)nn12`: the inhibition was 10.8% (inactive).

As to `COc1ccc(C(CNC(=O)c2cccc(S(=O)(=O)Nc3ccccc3Cl)c2)N2CCOCC2)cc1` (configuration not stated), the inhibition is 4.17% (inactive).

With `COc1ccc(/C=C2\SC(=S)N(CCCC(=O)NC3CCCC3)C2=O)cc1OC`, the inhibition is -4.01% (inactive).

With `COc1cccc(CNc2nc(C(F)(F)F)nc3ccccc23)c1`, the inhibition is 8.01% (inactive).

For `CCOC(=O)C1CCN(C(c2cc3cc(C)cc(C)c3[nH]c2=O)c2nnnn2C2CCCCC2)CC1` (configuration not stated), the inhibition was 0.48% (inactive).

Regarding `COc1ccc(NC(=O)c2cn(-c3ccccc3)nc2SC)cc1`, the inhibition is 18.4% (inactive).

Regarding `O=C(/C=C/c1cn(-c2ccccc2)nc1-c1ccc2c(c1)OCCO2)NCCCN1CCOCC1`, the inhibition is 13% (inactive).

Consider `CCN(CC)c1ccc(NC(=O)CN2CCN(c3ccccn3)CC2)cc1`, for which the inhibition was -5.51% (inactive).

For `CCO[C@@H]1OC(C(N)=O)=C[C@H](c2ccc(Br)cc2)[C@H]1CCCO`, the inhibition was 0.74% (inactive).

`O=C(O)CSCc1ccc(C(=O)O)o1`: the inhibition is 5.16% (inactive).

In the case of `Cc1ccc2nc(SCC(=O)N3CC(C)OC(C)C3)nc(=O)n2c1` (configuration not stated), the inhibition was 90.3% (active).

With `Cn1c(=O)[nH]c(=O)c2c1nc(N1CCN(CCO)CC1)n2CCSc1nc2ccccc2s1`, the inhibition was -2.06% (inactive).

Turning to `COc1ccccc1OCC(=O)OCn1c(SC)nnc(C)c1=O`, the inhibition was 0.34% (inactive).

On to `OC(COc1cccc(OCC(O)CN2CCCC2)c1)CN1CCCC1` (configuration not stated), for which the inhibition is 1.32% (inactive).

On to `C#C[C@]1(O)CC[C@H]2[C@@H]3CCC4=CC(=O)CC[C@@H]4[C@H]3CC[C@@]21CC`, for which the inhibition is 4.82% (inactive).

Turning to `CCn1c(SCc2cc(=O)n3ccsc3n2)nc2ccccc21`, the inhibition was -5.82% (inactive).

Take `O=C(CCc1ccccc1)Nc1ncc([N+](=O)[O-])s1`: the inhibition was -7.17% (inactive).

Take `COC(=O)c1cc2c(c3c4ccccc4n(S(=O)(=O)c4cccc(C)c4)c13)C(=O)N(Cc1ccccc1)C2`: the inhibition is -0.32% (inactive).

With `COc1ccc(C(N)c2csc(NC(=O)Nc3cccc(C(F)(F)F)c3)n2)cc1` (configuration not stated), the inhibition was 19.2% (inactive).

In the case of `Cc1cc(C)cc(NC(=O)C2CCCN(S(=O)(=O)c3ccc4[nH]c(=O)ccc4c3)C2)c1` (configuration not stated), the inhibition was 0.48% (inactive).

Consider `CCOC(=O)c1ccc(Nc2cc3ccccc3c(=O)[nH]2)cc1`, for which the inhibition is 9.83% (inactive).
